Assay outcomes as filed in PubChem BioAssay.
Compounds with a hit are over-represented: about 3% of the library has one in this group of screens.
esBAF inh = Bmi1 luciferase reporter increase in mESCs, primary screen, esBAF inhibitor project, mouse ES cells, Bmi1 luciferase knock-in, single point; 24 h; 100% = twice the neutral-well signal; reporter increase, % at 12.5 µM; actives 2% (n = 350,000); AID 602393, 2012; in the data active = activation above about 40%; inconclusive = no clear call, values can overlap the other calls;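 also: 0% = median of the plate's neutral control wells and 100% = double that signal; a rise in the Bmi1 reporter signal indicates esBAF inhibition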
Wnt bcat act = Wnt/beta-catenin pathway activators, primary screen, cell-based, plate reader, single point | activation, % at 9.35 µM | actives 1.2% (n = 300,000) | Wnt/beta-catenin reporter cell assay, activator; in the data active = activation above about 30%, passing the limit was not always enough; inconclusive = no clear call, values can overlap the other calls;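 also: 0% = neutral control wells and 100% = positive control wells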
CASP6 VEID inh = human caspase-6 inhibitors, primary screen, biochemical, VEID-R110 fluorescence, single point, set 2; actives 0.53% (n = 350,000); AID 686996, 2013; purified caspase-6, Z-VEID-R110 cleavage fluorescence; inhibition, % at 12.5 µM;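 active = mean inhibition across replicates at least about 35%, with every replicate also reaching that limit, limit read from the data; inconclusive = only one of the two criteria met; inactive = neither criterion met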;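 also: 0% = median of neutral control wells and 100% = no fluorescence left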
MITF act = activators of MITF-driven TRPM1 promoter reporter, primary screen, cell-based, SK-MEL-5, luciferase, single point; SK-MEL-5 TRPM1-promoter luciferase, 24 h; % of positive control, neutral wells = 0; activation, % at 12.5 µM; actives 0.75% (n = 300,000);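 active = mean activation of at least 80% with every replicate also reaching 80%; inconclusive = mean reaches 80% but some replicate falls short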;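 also: 0% = neutral control wells and 100% = parthenolide positive control wells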
NSD2 HMT inh = NSD2 histone methyltransferase inhibitors, primary screen, biochemical, AlphaScreen, single concentration, set 2. actives 0.54% (n = 310,000). AID 743445, 2014. NSD2 peptide methylation, 120 min. Histone-lysine N-methyltransferase NSD2 (Homo sapiens), O96028. inhibition, % at 12.5 µM; in the data active = inhibition above about 50%
Target sequence (O96028 whole entry, looked up): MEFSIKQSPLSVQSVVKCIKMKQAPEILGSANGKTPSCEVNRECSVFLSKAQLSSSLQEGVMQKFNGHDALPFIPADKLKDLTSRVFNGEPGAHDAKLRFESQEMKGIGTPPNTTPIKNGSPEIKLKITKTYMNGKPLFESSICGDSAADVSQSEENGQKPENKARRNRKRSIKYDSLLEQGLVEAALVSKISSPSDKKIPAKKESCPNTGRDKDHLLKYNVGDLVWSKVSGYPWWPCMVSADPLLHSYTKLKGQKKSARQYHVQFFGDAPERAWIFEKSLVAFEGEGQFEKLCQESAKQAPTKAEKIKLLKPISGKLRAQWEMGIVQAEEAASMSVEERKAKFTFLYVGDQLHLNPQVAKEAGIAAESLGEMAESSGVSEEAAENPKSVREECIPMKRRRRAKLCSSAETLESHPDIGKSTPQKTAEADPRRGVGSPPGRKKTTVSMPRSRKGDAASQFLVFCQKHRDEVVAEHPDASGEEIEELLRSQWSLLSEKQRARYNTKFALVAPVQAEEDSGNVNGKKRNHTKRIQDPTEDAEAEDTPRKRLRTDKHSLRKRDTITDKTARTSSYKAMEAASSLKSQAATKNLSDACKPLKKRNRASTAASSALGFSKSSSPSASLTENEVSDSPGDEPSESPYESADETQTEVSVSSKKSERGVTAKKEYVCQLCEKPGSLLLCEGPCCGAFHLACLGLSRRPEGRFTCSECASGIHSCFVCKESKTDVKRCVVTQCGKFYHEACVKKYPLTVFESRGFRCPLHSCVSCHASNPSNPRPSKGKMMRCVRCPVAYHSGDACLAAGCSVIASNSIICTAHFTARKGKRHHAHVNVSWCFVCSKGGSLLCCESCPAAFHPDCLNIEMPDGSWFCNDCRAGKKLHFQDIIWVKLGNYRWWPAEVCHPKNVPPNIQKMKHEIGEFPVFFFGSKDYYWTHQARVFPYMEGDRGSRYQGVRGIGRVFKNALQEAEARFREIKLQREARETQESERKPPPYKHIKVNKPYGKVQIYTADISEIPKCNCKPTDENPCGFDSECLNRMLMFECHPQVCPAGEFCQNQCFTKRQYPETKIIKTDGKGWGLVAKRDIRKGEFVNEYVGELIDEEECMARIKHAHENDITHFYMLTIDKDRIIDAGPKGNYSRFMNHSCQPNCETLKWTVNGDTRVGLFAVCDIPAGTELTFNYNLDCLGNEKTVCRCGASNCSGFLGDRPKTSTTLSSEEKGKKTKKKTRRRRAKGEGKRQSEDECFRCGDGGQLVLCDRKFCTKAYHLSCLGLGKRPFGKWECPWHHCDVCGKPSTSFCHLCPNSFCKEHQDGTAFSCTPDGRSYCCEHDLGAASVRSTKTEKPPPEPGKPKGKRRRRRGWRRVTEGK
XiGFP reactiv = activators of inactive X chromosome reactivation, primary screen, imaging, XiGFP fibroblasts, GFP high-content imaging, set 2 | XiGFP mouse fibroblasts, % GFP-positive cells imaging, 3 d; cells co-treated with 5-aza-dC sensitizer; scaled so ellipticine positive control = 100% | activation, % at 7.58 µM | actives 0.055% (n = 360,000);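 active = mean normalized replicate activation at least 10% and every replicate at or above 10%; inconclusive = only one of the two criteria met; inactive = mean below 10% and not all replicates reach 10%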;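 also: 0% = median of on-plate neutral control wells and 100% = ellipticine 6 µM median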
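material = 68-5-11 XiGFP fibroblast line | medium = DMEM plus 5-aza-dC sensitizer | schedule = 3 days compound exposure | benchmarks = positive control ellipticine, 6 µM final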
* marks the source's active call; other numbers are inactive results; ? = inconclusive; · = not tested or not shown.

SMILES	esBAF inh	Wnt bcat act	CASP6 VEID inh	MITF act	NSD2 HMT inh	XiGFP reactiv
COc1cccc(Nc2ncnc3sccc23)c1	59*	9	4	72	-7	0
C[C@@H]1CN([C@@H](C)CO)C(=O)Cc2cc(NC(=O)CCN3CCOCC3)ccc2O[C@@H]1CN(C)S(=O)(=O)c1ccc(F)cc1	-5	·	-1	·	·	0
COc1ccc2c3c([nH]c2c1)[C@@H](CO)N(C(=O)Cc1ccccc1)CC31CCN(C(=O)Cc2ccccc2)CC1	·	·	·	·	·	0
N#C/C(=C\c1ccc(N2CCOCC2)o1)c1ccccc1	94*	1	5	87*	0	·
COc1ccc(-c2nn(-c3ccccc3)cc2C#N)cc1	45*	·	·	105*	-2	·
C[C@H]1CN([C@@H](C)CO)C(=O)Cc2cc(NC(=O)Nc3ccc4c(c3)OCO4)ccc2O[C@@H]1CN(C)Cc1ccccc1	48*	·	-2	·	·	0
COc1ccc(C[C@H]2CCn3nncc3COC[C@@H](CC(C)C)NC2=O)cc1	·	·	·	·	·	0
CC(C)NC(=O)N(C)C[C@H]1Oc2ncc(C#CC3CCCC3)cc2C(=O)N([C@@H](C)CO)C[C@H]1C	0	·	-1	·	·	0
O=C(c1cccnc1)N1C[C@H]2[C@@H](c3ccccc31)[C@H](CO)N2Cc1ccc2c(c1)OCO2	-1	·	-1	·	·	0
COc1ccccc1OCC(=O)Nc1nc(C)c(C)s1	30	35*	-1	85*	5	0
COCC(=O)Nc1ccc2c(c1)OC[C@H](C)N(C(=O)NC(C)C)C[C@H](C)[C@@H](OC)CN(C)C2=O	·	·	0	·	·	1
Cc1ccc(Nc2n[nH]c(=S)s2)cc1C	51*	12	3	·	1	0
CO[C@H]1CN(C)C(=O)c2ccc(NC(=O)C3CC3)cc2OC[C@H](C)N(C(=O)c2ccccn2)C[C@H]1C	-7	·	-2	·	·	1
BrC(=C\c1ccccc1)/C=N/Nc1nc2ccccc2[nH]1	·	33*	·	30	-4	0
O=C(C[C@@H]1CC[C@H]2[C@@H](COC[C@H](O)CN2C(=O)Nc2ccc(F)cc2)O1)NCCc1ccncc1	2	·	-2	·	·	0
C[C@H]1CN([C@@H](C)CO)S(=O)(=O)c2ccc(-c3ccc(F)cc3)cc2O[C@H]1CN(C)C(=O)Nc1ccc(F)cc1	·	·	·	·	·	-1
CC(C)[C@@H](C)NC(=O)N(C)C[C@@H]1OCc2ccccc2-c2c(n(C)c3ccccc23)C(=O)N([C@H](C)CO)C[C@H]1C	·	·	·	·	·	0
COc1ccc(-c2cn3c(C)c(C(=O)NC(C)C)sc3n2)cc1	21	26	·	38	1	·
C[C@@H]1CCc2cnnn2COC[C@H](Cc2ccccc2)NC1=O	·	·	·	·	·	0
NC(=O)c1cc2ccc(O)cc2oc1=NCc1ccccc1	45*	-4	8	18	0	·
Cc1ccc(S(=O)(=O)NCC[C@@H]2CC[C@@H](NC(=O)c3cccc(F)c3)[C@H](CO)O2)cc1	2	·	-4	·	·	0
COc1ccc(NC(=O)N(C)C[C@@H]2OCCCC[C@@H](C)Oc3ccc(NC(=O)Nc4c(C)noc4C)cc3C(=O)N([C@@H](C)CO)C[C@H]2C)cc1	-1	·	-3	·	·	0
Cn1c(=O)c2c(ncn2CC(=O)OCC(=O)Nc2ccccc2)n(C)c1=O	·	-2	-6	-7	-4	0
Cc1ccccc1C1=NC(c2ccc(F)cc2F)ON1 (centres undefined)	48*	·	·	61	-2	·
C[C@@H]1CN([C@H](C)CO)S(=O)(=O)c2ccc(C#CCC3CCCC3)cc2O[C@@H]1CN(C)C	0	·	0	·	·	-1
SMILES	esBAF inh	Wnt bcat act	CASP6 VEID inh	MITF act	NSD2 HMT inh	XiGFP reactiv
COc1ccsc1S(=O)(=O)Nc1ccc(C(O)(C(F)(F)F)C(F)(F)F)cc1	·	·	·	·	-2	·
COC(=O)c1c(-c2ccc(N(C)C)cc2)sc2ccc(OC)cc12	23	20	2	79	·	0
O=C(NCc1ccccc1)c1ccc2ccccc2n1	3	-1	4	1	-1	0
Cc1ccc(OCCSc2ncnc3nc[nH]c23)cc1	·	·	·	90*	0	·
Clc1ccc(CSc2nc3ccncc3[nH]2)cc1	-27	37*	-2	17	·	0
COc1cccc(NC(=S)NCc2ccncc2)c1	·	2	-1	12	38	1
CCOC(=O)c1c(C=O)c2sc(C)cc2n1C	6	44*	1	24	·	0
Cc1ccc(C(=O)/C=C/c2cn(CN3CCN(C)CC3)c3ccccc23)cc1	55*	·	·	80	0	·
Cc1ccc2oc3ccccc3c(=O)c2c1	62*	29	0	101*	·	·
Cc1cc(C)cc(N2Cc3ccccc3C2)c1	0	-2	-3	6	·	0
CN(C(=O)c1cc2c(s1)-c1ccccc1S(=O)(=O)C2)c1ccccc1	110*	7	5	8	1	0
CC(C)NC(=O)Nc1ccc2c(c1)C(=O)N([C@@H](C)CO)C[C@H](C)[C@@H](CN(C)Cc1ccc(C(F)(F)F)cc1)OCCCC[C@@H](C)O2	-5	·	-1	·	·	0
COCC#Cc1cnc2c(c1)C(=O)N([C@@H](C)CO)C[C@H](C)[C@@H](CN(C)S(=O)(=O)c1ccccc1)O2	3	·	-1	·	·	0
CO[C@H]1CN(C)C(=O)c2ccc(NC(=O)C3CCCCC3)cc2OC[C@@H](C)NC[C@@H]1C	1	·	0	·	·	0
Cn1cncc1C#Cc1ccc2c(=O)c3ccccc3oc2c1	?	44*	-2	68	·	0
O=C(Nc1ccc(N2CCCC2)cc1)c1cccc(Cl)c1Cl	85*	-1	-2	·	2	0
CCOC(=O)c1ccc(N2Cc3ccccc3C2)cc1O	30	8	2	106*	-1	·
CCC(=O)N1CC2(CCN(Cc3ccc(Cl)cc3)CC2)c2c([nH]c3cc(OC)ccc23)[C@@H]1CO	·	·	·	·	·	0
CCOC(=O)c1ccccc1NC(=O)COC(=O)C1CCN(S(=O)(=O)c2ccccc2C(=O)OC)CC1	6	-3	60*	13	-3	?
O=C(NC(=O)c1csnn1)Nc1ccccc1Cl	50*	24	61*	72	-2	0
Cc1noc(C)c1S(=O)(=O)N(C)C[C@@H]1Oc2ccc(NC(=O)CCCCCC(=O)Nc3ccccc3N)cc2CC(=O)N([C@@H](C)CO)C[C@@H]1C	·	·	0	·	·	-1
CC1(c2ccccc2)NC(=O)N(CC#N)C1=O (centres undefined)	·	36*	·	14	-1	0
O=S(=O)(c1cccc2cccnc12)N1CCN(c2ccc(F)cc2)CC1	·	-1	42*	-1	0	0
O=C(Nc1ccc(Cl)cn1)c1ccc([N+](=O)[O-])o1	·	54*	8	-31	9	0
O=C(O)c1ccccc1COc1ccccc1Cl	10	3	3	-3	0	·
O=C(Cc1cccnc1)N1CC2(C1)[C@@H](c1ccccc1)[C@@H](CO)N2C(=O)C1CCCCC1	·	·	0	·	·	0
